Measurements from ChEMBL document CHEMBL2157887, “Adamantyl carboxamides and acetamides as potent human 11β-hydroxysteroid dehydrogenase type 1 inhibitors” (Bioorg Med Chem, 2012).
Active and inactive are the calls of the source. The calls are words filed in the database; no cut-off is given here.

What was measured:
[1] = biological target: T1, 17-beta-hydroxysteroid dehydrogenase type 1 (Homo sapiens) (UniProt P14061); test: Inhibition of human 17beta-HSD1 in human T47D cells assessed as conversion of [3H]E1 to [3H]E2 at 10 uM after 30 mins; format: cell-based
T1 sequence (whole entry): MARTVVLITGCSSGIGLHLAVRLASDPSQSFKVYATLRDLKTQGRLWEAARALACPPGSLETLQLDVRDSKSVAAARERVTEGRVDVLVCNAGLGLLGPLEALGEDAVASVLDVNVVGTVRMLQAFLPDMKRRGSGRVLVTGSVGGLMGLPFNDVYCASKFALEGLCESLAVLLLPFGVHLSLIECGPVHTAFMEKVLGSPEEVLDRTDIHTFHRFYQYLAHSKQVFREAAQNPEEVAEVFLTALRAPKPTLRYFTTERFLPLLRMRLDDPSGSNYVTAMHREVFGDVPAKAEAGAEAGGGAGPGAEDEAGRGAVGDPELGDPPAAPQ

[2] = biological target: T2, 11-beta-hydroxysteroid dehydrogenase type 2 (Homo sapiens) (UniProt P80365); test: Inhibition of human 11beta-HSD2 expressed in CHO cells assessed as conversion of [3H]cortisol to [3H]cortisone at 10 uM after 2 hrs
T2 sequence (whole entry): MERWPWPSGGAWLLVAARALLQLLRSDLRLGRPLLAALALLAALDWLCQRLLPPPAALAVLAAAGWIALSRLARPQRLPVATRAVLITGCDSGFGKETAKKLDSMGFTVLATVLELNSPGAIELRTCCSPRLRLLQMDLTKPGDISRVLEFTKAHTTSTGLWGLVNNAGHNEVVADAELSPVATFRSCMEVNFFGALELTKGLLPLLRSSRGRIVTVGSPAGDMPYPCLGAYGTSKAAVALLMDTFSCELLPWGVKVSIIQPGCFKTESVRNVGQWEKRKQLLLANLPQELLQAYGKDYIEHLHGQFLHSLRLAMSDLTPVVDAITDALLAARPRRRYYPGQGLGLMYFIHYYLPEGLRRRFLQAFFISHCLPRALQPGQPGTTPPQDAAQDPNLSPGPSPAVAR

[3] = Half life in human liver microsomes by HPLC analysis in presence of NADPH; format: ADME, Microsome
Outline: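 Parent compound incubated with human liver microsomes plus NADPH cofactor at 37 °C for 40 min; remaining parent quantified by HPLC to derive T1/2.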

[4] = biological target: 11-beta-hydroxysteroid dehydrogenase 1 (Homo sapiens) (UniProt P28845); test: Inhibition of human 11beta-HSD1 expressed in HEK293 cells assessed as conversion of [3H]cortisone to [3H]cortisol at 1 uM after 2 hrs by scintillation counting; format: cell-based
Sequence of 11-beta-hydroxysteroid dehydrogenase 1 (Homo sapiens) (P28845 whole entry, looked up): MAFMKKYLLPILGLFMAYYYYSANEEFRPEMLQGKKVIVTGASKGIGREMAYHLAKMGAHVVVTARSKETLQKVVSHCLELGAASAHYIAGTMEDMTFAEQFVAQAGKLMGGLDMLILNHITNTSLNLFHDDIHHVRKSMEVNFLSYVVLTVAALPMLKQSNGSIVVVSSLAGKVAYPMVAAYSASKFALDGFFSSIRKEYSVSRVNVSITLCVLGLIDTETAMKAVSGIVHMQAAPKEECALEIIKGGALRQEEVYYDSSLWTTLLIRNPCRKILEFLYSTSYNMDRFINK
Outline: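 HSD11B1-stably transfected HEK-293 cells grown to 80% confluence, then given serum-free medium with 22 nM ³H-cortisone and compound in 1% DMSO, 37 °C, 2 h. Medium sampled into anti-cortisol antibody/SPA bead mix, shaken to equilibrium, scintillation counted. Percent inhibition against high controls (no compound) and low controls (no cells).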

Row | SMILES | inhibition [1] | inhibition [2] | half-life [3] | inhibition [4]
1 | Cn1cccc1CNC(=O)CC12CC3CC(CC(C3)C1)C2 | inactive | inactive | – | –
2 | O=C(NCCc1ccccn1)C12CC3CC(CC(C3)C1)C2 | inactive | inactive | – | –
3 | CN(Cc1ccnn1C)C(=O)C12CC3CC(CC(C3)C1)C2 | inactive | inactive | – | –
4 | CN(Cc1ccc(Cl)s1)C(=O)C12CC3CC(CC(C3)C1)C2 | inactive | inactive | – | –
5 | CN(Cc1cccs1)C(=O)C1(C)CCCCC1 | inactive | inactive | – | –
6 | O=C(NCCc1cccnc1)C12CC3CC(CC(C3)C1)C2 | inactive | inactive | – | –
7 | Cc1cccc(CN(C)C(=O)C23CC4CC(CC(C4)C2)C3)c1 | inactive | inactive | – | –
8 | CC(=O)Nc1cccc(CN(C)C(=O)C23CC4CC(CC(C4)C2)C3)c1 | inactive | inactive | – | –
9 | CN(Cc1cccnc1)C(=O)CC12CC3CC(CC(C3)C1)C2 | inactive | inactive | – | –
10 | Cn1cccc1CNC(=O)C12CC3CC(CC(C3)C1)C2 | inactive | inactive | – | –
11 | CN(Cc1ccco1)C(=O)C12CC3CC(CC(C3)C1)C2 | inactive | inactive | – | –
12 | Cc1ccc(C2(C(=O)N(C)Cc3cccs3)CC2)cc1 | inactive | inactive | – | –
13 | O=C(NCc1cccs1)C12CC3CC(CC(C3)C1)C2 | inactive | inactive | – | –
14 | CN(CCc1ccccn1)C(=O)C12CC3CC(CC(C3)C1)C2 | inactive | inactive | – | –
15 | CN(Cc1cccn1C)C(=O)CC12CC3CC(CC(C3)C1)C2 | inactive | inactive | – | –
16 | O=C(NCc1ccco1)C12CC3CC(CC(C3)C1)C2 | inactive | inactive | – | –
17 | CN(Cc1cccs1)C(=O)CC12CC3CC(CC(C3)C1)C2 | inactive | inactive | – | –
18 | Cc1cccc(CN(C)C(=O)C23CC4CC(CC(C4)C2)C3)n1 | inactive | inactive | – | –
19 | CN(Cc1cccn1C)C(=O)C12CC3CC(CC(C3)C1)C2 | inactive | inactive | 1 h | –
20 | CN(CCc1cccs1)C(=O)C12CC3CC(CC(C3)C1)C2 | inactive | inactive | – | –
21 | CN(Cc1nccn1C)C(=O)C12CC3CC(CC(C3)C1)C2 | inactive | inactive | – | –

Row | SMILES | inhibition [1] | inhibition [2] | half-life [3] | inhibition [4]
22 | CN(Cc1ccsc1)C(=O)C12CC3CC(CC(C3)C1)C2 | inactive | inactive | – | –
23 | CN(Cc1cccs1)C(=O)C12CC3CC(CC1C3)C2 | inactive | inactive | – | –
24 | Cc1csc(CN(C)C(=O)C23CC4CC(CC(C4)C2)C3)n1 | inactive | inactive | – | –
25 | Cc1ccc(CN(C)C(=O)C23CC4CC(CC(C4)C2)C3)s1 | inactive | inactive | – | –
26 | O=C(NCc1ccccn1)C12CC3CC(CC(C3)C1)C2 | inactive | inactive | – | –
27 | CN(Cc1ccccn1)C(=O)CC12CC3CC(CC(C3)C1)C2 | inactive | inactive | – | 26%
28 | CN(Cc1sccc1N)C(=O)C12CC3CC(CC(C3)C1)C2 | inactive | inactive | – | –
29 | Cc1csc(CNC(=O)C23CC4CC(CC(C4)C2)C3)c1 | inactive | inactive | – | –
30 | CN(Cc1cccnc1)C(=O)C12CC3CC(CC(C3)C1)C2 | inactive | inactive | – | –
31 | CN(Cc1cccc(Cl)c1)C(=O)C12CC3CC(CC(C3)C1)C2 | inactive | inactive | – | –
32 | O=C(NCCc1cccs1)C12CC3CC(CC(C3)C1)C2 | inactive | inactive | – | –
33 | CN(Cc1cccs1)C(=O)C12CC3CC(CC(C3)C1)C2 | inactive | inactive | 1 h | –
34 | CN(Cc1cccs1)C(=O)C1(c2ccc(Cl)cc2)CC1 | inactive | inactive | – | –
35 | O=C(CC12CC3CC(CC(C3)C1)C2)NCc1cccs1 | inactive | inactive | – | –
36 | Cc1csc(CN(C)C(=O)C23CC4CC(CC(C4)C2)C3)c1 | inactive | inactive | – | –
37 | CN(Cc1ccsc1)C(=O)CC12CC3CC(CC(C3)C1)C2 | inactive | inactive | – | –
38 | CN(Cc1cccs1)C(=O)C1(c2ccc(Cl)cc2)CCC1 | inactive | inactive | – | –
39 | Cc1ccsc1CN(C)C(=O)C12CC3CC(CC(C3)C1)C2 | inactive | inactive | – | –
40 | O=C(NCc1cccnc1)C12CC3CC(CC(C3)C1)C2 | inactive | inactive | – | –
41 | CN(Cc1cccc(N)c1)C(=O)C12CC3CC(CC(C3)C1)C2 | inactive | inactive | – | –
42 | CN(Cc1cccs1)C(=O)C1(c2ccc(Cl)cc2)CCCC1 | inactive | inactive | – | –
